{"data": "Measured values collected from several papers", "target": "Tyrosine-protein kinase Lyn (LYN, Homo sapiens, UniProt P07948)", "note": "Compare with care: the assays were run in different laboratories."}
{"SMILES": "CNC(=O)c1cc(Oc2ccc(NC(=O)Nc3ccc(Cl)c(C(F)(F)F)c3)cc2)ccn1", "assay": "enzyme activity, inhibitor", "setting": "10 µM", "measurement": "inhibition", "value": "96%"}
{"SMILES": "CN1CCC2(CC1)NC(=O)c1c(c3ccc(Cl)c(Cl)c3n1C)C2C#N (racemic)", "assay": "thermal stability, DSF", "setting": "10 µM", "measurement": "ΔTm", "value": "-0.1 °C"}
{"SMILES": "O=C(NS(=O)(=O)c1ccc(NCC2CCOCC2)c([N+](=O)[O-])c1)c1ccc(N2CCN(Cc3ccc(C(F)(F)F)cc3-c3ccc(Cl)cc3)CC2)cc1Oc1cnc2[nH]ccc2c1", "assay": "cell-free assay, competition with immobilised ligand", "setting": "1 µM", "measurement": "remaining binding", "value": "99%"}
{"SMILES": "N#CC1c2c([nH]c3c(Cl)c(Cl)ccc23)C(=O)NC12CCCCC2 (racemic)", "assay": "thermal stability, DSF", "setting": "10 µM", "measurement": "ΔTm", "value": "0.2 °C"}
{"SMILES": "C=CC(=O)Nc1cc(Nc2nccc(Nc3cc(Cl)c(F)cc3C(C)(C)O)n2)c(OC)cc1N1CC[C@@H](N(C)C)C1", "assay": "enzyme activity, inhibitor", "setting": "1 µM", "measurement": "inhibition", "value": "44%"}
{"SMILES": "CN(C)c1ncnc(-c2ccc3nc(Nc4cc(CN5CCN(C(=O)CC(F)(F)F)CC5)ccn4)[nH]c3c2)c1Cl", "assay": "cell-free assay, competition with immobilised ligand", "setting": "1 µM", "measurement": "remaining binding", "value": "94%"}
{"SMILES": "CNCc1ccc(-c2cc(-c3nc(-c4ccc(S(=O)(=O)C(C)C)cc4)cnc3N)on2)cc1", "assay": "enzyme activity, inhibitor", "setting": "0.4 µM", "measurement": "inhibition", "value": "13%"}
{"SMILES": "Cc1c(NC(=O)c2cc(C(N)=O)nc3cc(F)ccc23)c(C(F)(F)F)nn1Cc1ccc(C#N)cc1", "assay": "cell-free assay, competition with immobilised ligand", "setting": "1 µM", "measurement": "remaining binding", "value": "100%"}
{"SMILES": "c1nc2c(Nc3ccc4c(c3)OCCO4)nc(Nc3ccc4c(c3)OCCO4)nc2[nH]1", "assay": "enzyme activity, inhibitor", "setting": "10 µM", "measurement": "activity vs control", "value": "32%"}
{"SMILES": "O=c1c2ccccc2[nH]c(=S)n1CCN1CCC(=C(c2ccc(F)cc2)c2ccc(F)cc2)CC1", "assay": "enzyme activity, inhibitor", "setting": "0.5 µM", "measurement": "remaining activity", "value": "108%"}
{"SMILES": "CC(C)(C)c1nc(-c2cccc(NS(=O)(=O)c3c(F)cccc3F)c2F)c(-c2ccnc(N)n2)s1", "assay": "enzyme activity, inhibitor, radiometric", "setting": "1 µM", "measurement": "remaining activity", "value": "51%"}
{"SMILES": "O=C1NC(=O)c2cc(Nc3ccc(F)cc3)c(Nc3ccc(F)cc3)cc21", "assay": "cell-free assay, inhibitor", "setting": "0.5 µM", "measurement": "remaining signal", "value": "98.7%"}
{"SMILES": "Cc1ccc(C(=O)NCc2ccsc2)cc1C#Cc1cn(C(C)C)c2ncnc(N)c12", "assay": "enzyme activity, inhibitor", "setting": "1 µM", "measurement": "activity vs control", "value": "0%"}
{"SMILES": "Cn1nc(C(F)(F)F)cc1-c1cnc(N2CCc3cc(S(=O)(=O)Nc4c(F)cc(Cl)cc4F)cc(N4CCCC4=O)c32)nc1", "assay": "cell-free assay, competition with immobilised ligand", "setting": "1 µM", "measurement": "remaining binding", "value": "100%"}
{"SMILES": "Clc1ccc(Nc2nnc(Cc3ccncc3)c3ccccc23)cc1", "assay": "cell-free assay", "setting": "0.5 µM", "measurement": "remaining signal", "value": "91.8%"}
{"SMILES": "N#CC1(c2ccccn2)CCN(Cc2cc(C(=O)N3CCCC3)c(=O)n3ccccc23)CC1", "assay": "cell-free assay, competition with immobilised ligand", "setting": "1 µM", "measurement": "remaining binding", "value": "99%"}
{"SMILES": "Cn1c2c(c3ccc(Cl)c(Cl)c31)C(C#N)C1(CCCC1)NC2=O (centres unmarked)", "assay": "thermal stability, DSF", "setting": "10 µM", "measurement": "ΔTm", "value": "0 °C"}
{"SMILES": "CCCOc1ccc(OC)c(F)c1C(=O)c1ccc(C(=O)N[C@@H]2CNC[C@H]2NC(=O)c2ccc3[nH]ncc3c2)cc1", "assay": "enzyme activity, inhibitor", "setting": "10 µM", "measurement": "remaining activity", "value": "39%"}
{"SMILES": "Cn1c2c(c3ccc(Cl)c(Cl)c31)C(C#N)C1(CCNCC1)NC2=O (racemic)", "assay": "thermal stability, DSF", "setting": "10 µM", "measurement": "ΔTm", "value": "0.2 °C"}
{"SMILES": "CS(=O)(=O)CCNCc1ccc(-c2ccc3ncnc(Nc4ccc(OCc5cccc(F)c5)c(Cl)c4)c3c2)o1", "assay": "cell-free assay", "setting": "0.5 µM", "measurement": "remaining signal", "value": "104%"}
{"SMILES": "COc1cc(Cl)c(C(=O)N[C@@H](CN[C@H]2CC[C@@H](N)CC2)Cc2ccc(C#N)cc2)cc1-c1ccc(CN[C@H](C)c2ccc(C)cc2)o1", "assay": "enzyme activity, inhibitor", "setting": "1 µM", "measurement": "remaining activity", "value": "90%"}
{"SMILES": "O=C(Nc1cnn(-c2csc(C(=O)NC3COC3)c2)c1)Nc1ccccc1Cl", "assay": "enzyme activity, inhibitor", "setting": "5 µM", "measurement": "remaining activity", "value": "96.8%"}
{"SMILES": "COc1ccc(COc2ccc(Cc3cnc(N)nc3N)cc2OC)cc1", "assay": "cell-free assay", "setting": "0.5 µM", "measurement": "remaining signal", "value": "99.9%"}
{"SMILES": "CC1(C)NC(=O)c2[nH]c3c(Cl)c(Cl)ccc3c2C1C#N (centres unmarked)", "assay": "thermal stability, DSF", "setting": "10 µM", "measurement": "ΔTm", "value": "0.2 °C"}
{"SMILES": "CCOC(=O)c1cc2cc(-c3cc(C(=O)NCc4ccc(C(=O)O)cc4)nn3C)ccc2[nH]1", "assay": "cell-free assay, competition with immobilised ligand", "setting": "0.1 µM", "measurement": "remaining binding", "value": "100%"}
{"SMILES": "COc1cc2c(N3CCN(C(=O)Nc4ccc(OC(C)C)cc4)CC3)ncnc2cc1OCCCN1CCCCC1", "assay": "cell-free assay", "setting": "0.5 µM", "measurement": "remaining signal", "value": "95.6%"}
{"SMILES": "CCC1(CC)NC(=O)c2c(c3ccc(Cl)c(Cl)c3n2C)C1C#N (centres unmarked)", "assay": "thermal stability, DSF", "setting": "10 µM", "measurement": "ΔTm", "value": "-0.3 °C"}
{"SMILES": "Cc1ccc(-n2nc(C(C)(C)C)cc2NC(=O)Nc2ccc(OCCN3CCOCC3)c3ccccc23)cc1", "assay": "enzyme activity, inhibitor", "setting": "10 µM", "measurement": "inhibition", "value": "81%"}
{"SMILES": "CCN(CC)CCNC(=O)c1c(C)[nH]c(/C=C2\\C(=O)Nc3ccc(F)cc32)c1C", "assay": "enzyme activity, inhibitor", "setting": "10 µM", "measurement": "inhibition", "value": "98%"}
{"SMILES": "CNc1cccc2cc(C(=O)Nc3ccc(C(=O)O)cc3)c(=O)[nH]c12", "assay": "enzyme activity, inhibitor", "setting": "10 µM", "measurement": "inhibition", "value": "-4.6%"}
{"SMILES": "O=C(Nc1cnn(-c2csc(C(=O)NC3COC3)c2)c1)Nc1c(F)cccc1Cl", "assay": "enzyme activity, inhibitor", "setting": "5 µM", "measurement": "remaining activity", "value": "95.3%"}
{"SMILES": "CC(=O)c1c(NS(C)(=O)=O)c2cc(-c3ccc(Cl)cc3)c(-c3ccc(Cl)cc3Cl)nc2n(C)c1=O", "assay": "cell-free assay, competition with immobilised ligand", "setting": "1 µM", "measurement": "remaining binding", "value": "100%"}
{"SMILES": "N#CCCc1ccc2c(c1)-c1[nH]c3ccc([N+](=O)[O-])cc3c1CC(=O)N2", "assay": "cell-free assay", "setting": "0.5 µM", "measurement": "remaining signal", "value": "23%"}
{"SMILES": "Cn1c2c(c3ccc(Cl)c(Cl)c31)C(C#N)C1(CCOCC1)NC2=O (centres unmarked)", "assay": "thermal stability, DSF", "setting": "10 µM", "measurement": "ΔTm", "value": "-0.2 °C"}
{"SMILES": "O=C(N1CCS(=O)(=O)CC1)N1C[C@H](c2ccc(OC(F)(F)F)cc2)C[C@H](c2nc(C3CC3)no2)C1", "assay": "cell-free assay, competition with immobilised ligand", "setting": "1 µM", "measurement": "remaining binding", "value": "85%"}
